Here are results for 2 molecules from ChEMBL document CHEMBL4350999, “Enhanced tumor retention of NTSR1-targeted agents by employing a hydrophilic cysteine cathepsin inhibitor” (Eur J Med Chem, 2019).

Active and inactive are the calls of the source. The calls are words filed in the database; no cut-off is given here.

The nature of series [1]: Drug uptake in small intestine of SCID mouse xenografted with human HT-29 cells using 177Lu labelled compound at 0.37 MBq/mouse, iv co-treated with D-lysine at 40 mg/kg measured at 24 hrs by gamma counter analysis. Format: ADME, organism-based. Particulars: in vivo.
Series [2] can be described thus: Drug localization in endolysosomal compartment of human HT-29 cells assessed as co-localization efficiency at 5 uM incubated for 2 hrs and measured over 24 hrs using natEu labelled compound by lysotracker green staining based confocal microscopic analysis relative to control. Type of series: ADME, subcellular. Particulars: ht-29, 5 µM. The gist of the method: (§1)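 HT-29 cells (1.25 × 10^5/well) loaded with natEu conjugate (5 μM), washed, then chased in fresh medium up to 24 h. Lysotracker Green (100 nM) applied 2 h before each read; cells fixed and imaged confocally at 405/488 nm. Per-cell mean fluorescence and Lysotracker co-localization quantified.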

A short description of series [3]: Drug uptake in spleen of SCID mouse xenografted with human HT-29 cells pretreated for 1 hr with colchicine at 1 mg/kg, ip followed by 177Lu labelled compound at 0.37 MBq/mouse, iv measured at 24 hrs by gamma counter analysis. Format: ADME, organism-based. Particulars: in vivo. The gist of the method:
(§2)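 HT-29 xenograft SCID mice pretreated with colchicine 1 mg/kg i.p., then given 177Lu conjugate i.v. at 10 μCi (0.37 MBq)/mouse. Tissues excised at 24 h, weighed and gamma counted for %ID/g (n = 5, mean ± SD).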

A short description of series [4]: Ratio of drug uptake in SCID mouse xenograted with human HT-29 cells assessed as tumour retention to drug uptake in kidney of SCID mouse xenografted with human HT-29 cells cotreated with D-lysine at 40 mg/kg measured after 24 hrs using 177Lu labelled compound. Format: ADME, organism-based, Tumor/Kidney. As to conditions: in vivo. The gist of the method: (§3)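 HT-29 s.c. xenografts in female SCID mice. 177Lu conjugate given i.v. by tail vein at 10 μCi (0.37 MBq)/mouse, co-injected with D-lysine 40 mg/kg. Tissues were taken at 24 h, weighed and gamma counted. Uptake expressed as %ID/g (n = 5, mean ± SD); tumor-to-tissue ratios derived from these values.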

Series [5] is described as follows: Drug uptake in small intestine of SCID mouse xenografted with human HT-29 cells pretreated for 1 hr with colchicine at 1 mg/kg, ip followed by 177Lu labelled compound at 0.37 MBq/mouse, iv measured at 24 hrs by gamma counter analysis. Format: ADME, organism-based. As to conditions: in vivo. The procedure, abridged: (§4)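 HT-29 flank xenografts in female SCID mice (5 × 10^6 cells in Matrigel, about 80 mm3). Colchicine 1 mg/kg was given i.p. before a tail-vein injection of 10 μCi (0.37 MBq) of purified 177Lu-conjugate. Tissues were taken at 24 h, weighed and gamma-counted as %ID/g; mean ± SD, n = 5.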
Background: In xenograft studies the graft and the host belong to different species.

Series [6] in a line: Drug uptake in large intestine of SCID mouse xenografted with human HT-29 cells using 177Lu labelled compound at 0.37 MBq/mouse, iv co-treated with D-lysine at 40 mg/kg measured at 24 hrs by gamma counter analysis. Type of series: ADME, organism-based. As to conditions: in vivo. The procedure, abridged:
(§5)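 Female SCID mice bore s.c. HT-29 xenografts (5 × 10^6 cells in Matrigel, about 80 mm3). D-lysine 40 mg/kg was co-injected i.v. with 10 μCi (0.37 MBq) of purified 177Lu-conjugate. Tissues were harvested at 24 h, weighed and gamma-counted, reported as %ID/g; mean ± SD, n = 5.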

Series [7] can be described thus: Drug uptake in liver of SCID mouse xenografted with human HT-29 cells using 177Lu labelled compound at 0.37 MBq/mouse, iv co-treated with D-lysine at 40 mg/kg measured at 24 hrs by gamma counter analysis. Format: ADME, organism-based. Particulars: in vivo. The procedure, abridged: as §5
In series [8] the target is T1, Procathepsin L (Homo sapiens, UniProt P07711). Briefly: Binding affinity to human liver cathepsin L assessed as protein-conjugate adduct formation at 0.74 MBq incubated for 30 mins in presence of E-64 using 177Lu labelled compound by SDS-PAGE analysis. Particulars: 0.74 M. The procedure, abridged: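 Purified human liver CatB or CatL (3 nM) in 50 mM sodium acetate/1 mM EDTA pH 5.0 incubated 30 min with 177Lu conjugate (500,000 cpm) in Tris/MgCl2/DTT buffer pH 5.5, alone or with E-64 (10 μM) or N1 (20 μM). Mixtures heated 85 °C 2 min, run on 16% tris-glycine gel at 110 V for 90 min, and read by phosphor autoradiography.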
Target sequence in this assay (P07711 114-333 limits assumed): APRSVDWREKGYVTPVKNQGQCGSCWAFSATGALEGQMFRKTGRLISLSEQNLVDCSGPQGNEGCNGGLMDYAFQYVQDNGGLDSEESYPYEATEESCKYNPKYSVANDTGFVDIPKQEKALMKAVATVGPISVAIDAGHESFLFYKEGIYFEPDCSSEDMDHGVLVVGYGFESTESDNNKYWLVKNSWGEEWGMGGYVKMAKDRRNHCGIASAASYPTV

The nature of series [9]: Drug uptake in lung of SCID mouse xenografted with human HT-29 cells pretreated for 1 hr with colchicine at 1 mg/kg, ip followed by 177Lu labelled compound at 0.37 MBq/mouse, iv measured at 24 hrs by gamma counter analysis. Type of series: ADME, organism-based. Particulars: in vivo. The gist of the method:
as §4

Series [10] can be described thus: Drug uptake in pancreas of SCID mouse xenografted with human HT-29 cells pretreated for 1 hr with colchicine at 1 mg/kg, ip followed by 177Lu labelled compound at 0.37 MBq/mouse, iv measured at 24 hrs by gamma counter analysis. Format: ADME, organism-based. Particulars: in vivo. The gist of the method:
as §4

The nature of series [11]: Drug uptake in stomach of SCID mouse xenografted with human HT-29 cells pretreated for 1 hr with colchicine at 1 mg/kg, ip followed by 177Lu labelled compound at 0.37 MBq/mouse, iv measured at 24 hrs by gamma counter analysis. Format: ADME, organism-based. As to conditions: in vivo. The gist of the method: as §2
Series [12] can be described thus: Drug uptake in lung of SCID mouse xenografted with human HT-29 cells using 177Lu labelled compound at 0.37 MBq/mouse, iv co-treated with D-lysine at 40 mg/kg measured at 24 hrs by gamma counter analysis. Type of series: ADME, organism-based. Particulars: in vivo. The gist of the method:
as §5

A short description of series [13]: Drug uptake in muscle of SCID mouse xenografted with human HT-29 cells pretreated for 1 hr with colchicine at 1 mg/kg, ip followed by 177Lu labelled compound at 0.37 MBq/mouse, iv measured at 24 hrs by gamma counter analysis. Particulars: in vivo. Type of series: ADME, organism-based, Muscle tissue. The gist of the method: as §4
Series [14] can be described thus: Drug uptake in spleen of SCID mouse xenografted with human HT-29 cells using 177Lu labelled compound at 0.37 MBq/mouse, iv co-treated with D-lysine at 40 mg/kg measured at 24 hrs by gamma counter analysis. Format: ADME, organism-based. As to conditions: in vivo. The gist of the method:
as §3

A short description of series [15]: Drug retention in liver of mouse xenografted with human HT-29 cells assessed as tissue-conjugate adduct formation at 29.6 MBq co-treated with D-lysine at 40 mg/kg measured after 72 hrs using 177Lu labelled compound by SDS-PAGE analysis. Type of series: ADME, organism-based. As to conditions: in vivo.
Series [16] can be described thus: Drug uptake in brain of SCID mouse xenografted with human HT-29 cells using 177Lu labelled compound at 0.37 MBq/mouse, iv co-treated with D-lysine at 40 mg/kg measured at 24 hrs by gamma counter analysis. Format: ADME, organism-based. Particulars: in vivo. The gist of the method:
as §5

Series [17] deals with T1, Procathepsin L. Briefly: Inhibition of human liver cathepsin L assessed as inhibition constant using Z-Phe-Arg-AMC as substrate measured every 5 mins for 1 hr by fluorescence assay. The procedure, abridged: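 Human liver cathepsin L in acetate buffer pH 5.5 (340 mM sodium acetate, 60 mM acetic acid, 1 mM EDTA, 3 mM DTT). Biological triplicate.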
Target sequence in this assay (P07711 whole entry): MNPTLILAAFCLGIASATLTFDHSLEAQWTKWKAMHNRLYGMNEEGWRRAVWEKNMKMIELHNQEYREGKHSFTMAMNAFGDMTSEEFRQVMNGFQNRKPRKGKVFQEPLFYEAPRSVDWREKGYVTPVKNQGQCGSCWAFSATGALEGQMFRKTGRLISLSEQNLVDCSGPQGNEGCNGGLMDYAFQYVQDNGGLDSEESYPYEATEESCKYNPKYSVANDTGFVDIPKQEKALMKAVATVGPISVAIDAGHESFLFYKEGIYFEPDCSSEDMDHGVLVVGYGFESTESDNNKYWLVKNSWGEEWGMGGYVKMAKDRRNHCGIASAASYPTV
The nature of series [18]: Ratio of drug uptake in SCID mouse xenograted with human HT-29 cells assessed as tumour retention to drug uptake in small intestine of SCID mouse xenografted with human HT-29 cells cotreated with D-lysine at 40 mg/kg measured after 24 hrs using 177Lu labelled compound. Type of series: ADME, organism-based, Tumor/Small intestine. Particulars: in vivo.
Series [19] can be described thus: Drug localization in endolysosomal compartment of human HT-29 cells assessed as decrease in co-localization efficiency at 5 uM incubated for 2 hrs and measured over 24 hrs using natEu labelled compound by lysotracker green staining based confocal microscopic analysis relative to control. Format: ADME, subcellular. Particulars: ht-29, 5 µM. The procedure, abridged:
as §1

A word on the Ki: it is the equilibrium dissociation constant of an inhibitor or competing ligand from its target. In the case of `Cc1cc(O)cc(C)c1C[C@H](NC(=O)[C@@H]1CCCN1C(=O)[C@H](CCCNC(=N)N)NC(=O)[C@H](CCCNC(=N)N)N(C)C(=O)[C@@H]1CCCN1C(=O)[C@H](CCCCN)NC(=O)[C@@H](CO)NC(=O)[C@@H](CO)NC(=O)[C@@H](CO)NC(=O)[C@H](Cc1cn(CCNC(=O)[C@H](CCCNC(=N)N)NC(=O)[C@H](CC(C)C)NC(=O)C2OC2C(=O)O)nn1)NC(=O)CN1CCN(CC(=O)O)CCN(CC(=O)O)CCN(CC(=O)O)CC1)C(=O)N[C@H](C(=O)N[C@@H](CC(C)C)C(=O)O)C(C)(C)C` (some centres undefined), the Drug uptake came to 1.47 % ID/g in [1]; 60% in [2]; 4 % ID/g in series [3]; 2.2 % ID/g in [5]; 0.8 % ID/g in series [6]; 0.65 % ID/g in [7]. Further, the Drug uptake is given as 3.2 % ID/g in series [9]; 0.7 % ID/g in series [10]; 0.29 % ID/g in [11]; 0.41 % ID/g in series [12]; 0.06 % ID/g in [13]; 1.1 % ID/g in series [14]. In addition, the Drug uptake entry was “Not Active” in series [15] and 0.02 % ID/g in [16]. The results for the Ratio in [4] and in series [18] were 0.2 and 4, respectively. Moreover, the result on Procathepsin L [8] was inactive. Besides, the Ki at Procathepsin L [17] is 76 nM.
Turning to `Cc1cc(O)cc(C)c1C[C@H](NC(=O)[C@@H]1CCCN1C(=O)[C@H](CCCNC(=N)N)NC(=O)[C@H](CCCNC(=N)N)N(C)C(=O)[C@@H]1CCCN1C(=O)[C@H](CCCCN)NC(=O)[C@@H](CO)NC(=O)[C@@H](CO)NC(=O)[C@@H](CO)NC(=O)[C@H](Cc1cn(CCNC(=O)[C@H](CCCNC(=N)N)NC(=O)[C@H](CC(C)C)NC(=O)CCC(=O)O)nn1)NC(=O)CN1CCN(CC(=O)O)CCN(CC(=O)O)CCN(CC(=O)O)CC1)C(=O)N[C@H](C(=O)N[C@@H](CC(C)C)C(=O)O)C(C)(C)C`, the Drug uptake in [19] was 20%.
